{"data": "Experimental data of several laboratories", "effect on": "cell growth or viability", "note": "Lines come from different studies, so protocols differ."}
{"SMILES": "CC(C)Nc1ccnc(Nc2cccc(-c3cccnc3)c2)n1", "cell line": "BJ", "technique": "ATP luminescence", "time": "72 h", "quantity": "EC50", "value": "> 17 µM"}
{"SMILES": "COc1ccc(-c2ccc(-c3ccc(C(=N)N)nc3)s2)cc1", "cell line": "ACHN", "quantity": "GI50", "value": "1.84 µM"}
{"SMILES": "CN(C)C/C=C/C(=O)Nc1cc2c(Nc3ccc(F)c(Cl)c3)ncnc2cc1O[C@H]1CCOC1", "cell line": "KB-C2", "technique": "ATP luminescence", "tested at": "3 µM", "time": "12 days", "setting": "3D culture", "quantity": "viability", "value": "67.7%"}
{"SMILES": "Cc1cc(Cl)c(Cl)cc1NC(=O)c1ccc(N2CCNCC2)nc1", "cell line": "BJ", "technique": "ATP luminescence", "quantity": "EC50", "value": "> 24 µM"}
{"SMILES": "COC(=O)[C@H](C)Nc1ccnc(Nc2cccc(-c3cccnc3)c2)n1", "cell line": "BJ", "technique": "ATP luminescence", "time": "72 h", "quantity": "EC50", "value": "> 8 µM"}
{"SMILES": "Oc1ccc(Nc2nc(-c3ccc(Cl)cc3)cs2)cc1", "cell line": "1205Lu", "technique": "MTS", "time": "48 h", "quantity": "IC50", "value": "86.3 µM"}
{"SMILES": "C=CC(=O)N1CCC[C@@H](n2nc(-c3ccc(Oc4ccccc4)cc3)c3c(N)ncnc32)C1", "cell line": "UPN1", "technique": "ATP luminescence", "time": "72 h", "quantity": "GI50", "value": "4.87 µM"}
{"SMILES": "O=C(Nc1cncc(-c2nc3ccccc3s2)c1)c1cc([N+](=O)[O-])c(N2CCNCC2)cc1Cl", "cell line": "BJ", "technique": "ATP luminescence", "quantity": "EC50", "value": "> 15.3 µM"}
{"SMILES": "CCNc1ccnc(Nc2cccc(-c3cccnc3)c2)n1", "cell line": "BJ", "technique": "ATP luminescence", "time": "72 h", "quantity": "EC50", "value": "> 21 µM"}
{"SMILES": "C[C@]12CC[C@@H]3c4ccc(O)cc4CC[C@H]3[C@@H]1CC[C@@H]2O", "cell line": "OVCAR-3", "technique": "ATP luminescence", "time": "72 h", "quantity": "EC90", "value": "76.1 µM"}
{"SMILES": "CC#CC(=O)N1CC[C@@H](n2cc(-c3ccc(Oc4c(F)cccc4F)cc3)c3c(N)n[nH]c(=O)c32)C1", "cell line": "UPN1", "technique": "ATP luminescence", "time": "72 h", "quantity": "GI50", "value": "2.21 µM"}
{"SMILES": "CC(=O)c1c(C)c2cnc(Nc3ccc(N4CCNCC4)cn3)nc2n(C2CCCC2)c1=O", "cell line": "MDA-MB-157", "technique": "resazurin", "quantity": "GI50", "value": "> 5 µM"}
{"SMILES": "c1cc(Nc2nccc(NC3CCCCC3)n2)cc(-c2ncco2)c1", "cell line": "BJ", "technique": "ATP luminescence", "time": "72 h", "quantity": "EC50", "value": "> 45 µM"}
{"SMILES": "COc1cc(-c2ccc(-c3ccc(C(=N)N)nc3)s2)cc(OC)c1OC", "cell line": "OVCAR-3", "technique": "SRB", "quantity": "GI50", "value": "2.6 µM"}
